Assay results from ChEMBL document CHEMBL2086264.
≈ marks a conversion by molar mass, not a printed value. Calls of active or inactive are those of the source. The calls are words filed in the database; no cut-off is given here.

Experiments:
Enterococcus faecalis = experiment: Antibacterial activity against Enterococcus faecalis ATCC 33186 after overnight incubation by microbroth dilution assay; assay type: functional
How it was run: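 CLSI microbroth dilution in Mueller-Hinton broth; compounds dissolved in DMSO, twofold serial dilutions giving final 200–0.0125 µg/mL. Inoculum from single colony grown at 37°C to mid-log (OD600 0.5), diluted to final OD600 0.0005 (~10^5 CFU/mL). Incubated overnight at 37°C; MIC = lowest concentration inhibiting 90% of visible growth.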

Bacillus anthracis [1] = experiment: Inhibition of RNA synthesis in Bacillus anthracis sterne assessed as Inhibition of [3H]uracil incorporation into RNA incubated for 15 mins prior to [3H]uracil addition measured after 30 mins by scintillation counting; assay type: functional, organism-based
Bacillus anthracis [2] = experiment: Inhibition of DNA synthesis in Bacillus anthracis sterne assessed as Inhibition of [3H]thymidine incorporation into DNA incubated for 15 mins prior to [3H]thymidine addition measured after 30 mins by scintillation counting; assay type: functional, organism-based
Bacillus subtilis = experiment: Antibacterial activity against Bacillus subtilis ATCC 23857 after overnight incubation by microbroth dilution assay; assay type: functional
How it was run: (§1)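 CLSI M7A7 microbroth dilution in Mueller-Hinton broth; S. pneumoniae broth given 5% lysed horse blood. DMSO stocks of 10 mg/mL; twofold dilutions to final 200–0.0125 µg/mL. Mid-log inoculum (OD600 0.5) diluted to final OD600 0.0005 (~10^5 CFU/mL). Overnight at 37°C; MIC is the lowest concentration inhibiting 90% of visible growth.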

Bacillus anthracis [3] = experiment: Inhibition of protein synthesis in Bacillus anthracis sterne assessed as Inhibition of [3H]amino acid incorporation into protein incubated for 15 mins prior to [3H]amino acid addition measured after 30 mins by scintillation counting; assay type: functional, organism-based
[4] = Inhibition of Staphylococcus aureus PlsY expressed in Escherichia coli FB23281 using [U-14C]glycerol-PO4 as substrate after 20 mins by scintillation counting
How it was run: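 Membranes from E. coli FB23281 (ΔplsY) expressing S. aureus PlsY (SA1187), 4 µg per reaction. pH 7.4 buffer of 100 mM Tris–HCl, 150 mM NaCl, 1 mg/mL BSA and 5 mM Na3VO4, with 100 µM [U-14C]glycerol-PO4. Started with 16:0-PO4 (final 100 µM), 20 min at 37°C. Spotted on filter discs, washed in graded ice-cold TCA, scintillation counted.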

Bacillus anthracis [5] = experiment: Antibacterial activity against Bacillus anthracis after overnight incubation by microbroth dilution assay; assay type: functional
Streptococcus pneumoniae = experiment: Antibacterial activity against Streptococcus pneumoniae R6 after overnight incubation by microbroth dilution assay; assay type: functional; how it was run: as §1
Staphylococcus aureus = experiment: Antibacterial activity against Staphylococcus aureus ATCC 29213 after overnight incubation by microbroth dilution assay; assay type: functional; how it was run: as §1

Structure (SMILES)	MIC90 (Enterococcus faecalis) [µg/mL]	inhibition (Bacillus anthracis [1])	inhibition (Bacillus anthracis [2])	MIC90 (Bacillus subtilis) [µg/mL]	inhibition (Bacillus anthracis [3])	IC50 [4] [µM]	MIC90 (Bacillus anthracis [5]) [µg/mL]	MIC90 (Streptococcus pneumoniae) [µg/mL]	MIC90 (Staphylococcus aureus) [µg/mL]
CCCCCCCCCCCCCCCC(=O)NS(=O)(=O)Oc1ccccc1 [PHENYL PALMITOYLSULFAMATE]	50 (≈ 121 µM)	Active	Active	50 (≈ 121 µM)	Active	8	3.13 (≈ 7.6 µM)	> 200	> 200
CCCCCCCCCCCCCCCC(=O)NS(=O)(=O)OC1CCOCC1	> 200	Active	Active	> 200	Active	30	3.13 (≈ 7.46 µM)	> 200	> 200
CCCCCCCCCCCCCCCC(=O)NS(=O)(=O)Oc1ccc(Cl)cc1	> 200	Active	Active	> 200	Active	6	6.25 (≈ 14 µM)	100 (≈ 224 µM)	> 200
CCCCCCCCCCCCCCCC(=O)NS(=O)(=O)Oc1ccc(CCN)cc1	> 200	Active	Active	> 200	Active	> 100	> 100	> 200	> 200
O=C(CCCCCCCCCCc1ccccc1)NS(=O)(=O)Oc1ccccc1	12.5 (≈ 29.9 µM)	Active	Active	100 (≈ 239 µM)	Active	8	3.13 (≈ 7.5 µM)	200 (≈ 479 µM)	6.25 (≈ 15 µM)
CCCCCCCCCCCCCCCC(=O)NS(=O)(=O)Oc1ccc2ncccc2c1	200 (≈ 432 µM)	Active	Active	200 (≈ 432 µM)	Active	9	3.13 (≈ 6.77 µM)	1.56 (≈ 3.37 µM)	> 200
CCCCCCCCCCCCCCCC(=O)NS(=O)(=O)Oc1cccc(Cl)c1	100 (≈ 224 µM)	Active	Active	100 (≈ 224 µM)	Active	14	3.13 (≈ 7.02 µM)	> 200	> 200
O=C(CCCCCCc1ccccc1)NS(=O)(=O)Oc1ccccc1	100 (≈ 277 µM)	Active	Active	> 200	Active	76	12.5 (≈ 34.6 µM)	50 (≈ 138 µM)	50 (≈ 138 µM)
CCCCCCCCCCCCCCCC(=O)NS(=O)(=O)OC1CCOC1 (configuration not stated)	> 200	Active	Active	> 200	Active	45	1.56 (≈ 3.85 µM)	> 200	25 (≈ 61.6 µM)
C=CCCCCCCCCC(=O)NS(=O)(=O)Oc1ccc(OC)cc1	1.6 (≈ 4.33 µM)	Active	Active	6.25 (≈ 16.9 µM)	Active	27	12.5 (≈ 33.8 µM)	200 (≈ 541 µM)	12.5 (≈ 33.8 µM)
CCCCCCCCCCCCCCCC(=O)NS(=O)(=O)OC1CCCC1 [CYCLOPENTYL PALMITOYLSULFAMATE]	> 200	Active	Active	> 200	Active	> 100	> 100	> 200	> 200
CCCCCCCCCCCCCCCC(=O)NS(=O)(=O)Oc1ccc(C(=O)OCC)cc1	> 200	Active	Active	> 200	Active	10	3.13 (≈ 6.47 µM)	1.56 (≈ 3.23 µM)	6.25 (≈ 12.9 µM)
CCCCCCCCCCCCCCCC(=O)NS(=O)(=O)Oc1ccc2c(OS(N)(=O)=O)coc2c1	100 (≈ 183 µM)	Active	Active	100 (≈ 183 µM)	Active	41	3.13 (≈ 5.73 µM)	3.13 (≈ 5.73 µM)	25 (≈ 45.7 µM)
